Experimental findings from ChEMBL document CHEMBL4732036, “Phenyl bioisosteres in medicinal chemistry: discovery of novel gamma-secretase modulators as a potential treatment for Alzheimer''s disease” (RSC Med Chem, 2021) are described below.

The target in one series is Gamma-secretase. The experiment in a line: Modulatory activity of gamma secretase in human H4 cells overexpressing human APP695 K595N/M596L mutant assessed as decrease in amyloidbeta42 levels at 24 hrs by Alphalisa method. The series is classed as cell-based. In a few lines: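 H4 neuroglioma cells stably expressing APP695 Swedish mutant, in IMDM with 10% FCS and […] hygromycin B, at 37 °C, 5% CO2. Compounds added 3-4 h after plating and incubated 24 h, typically 4 µM down to 0.0013 µM in half-log steps (8 points), final Me2SO 0.4%. Secreted Aβ in supernatant quantified by AlphaLisa (3 h antibody mix, then donor beads 30 min, RT). IC50 by nonlinear regression.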
Background: Bead proximity is the source of the signal in Alpha formats.

Series [1] can be described thus: Distribution coefficient between 1-octanol and phosphate buffer, logD of the compound after 24 hrs by shake flask assay. Format: physicochemical. The settings on record: 1-octanol/phosphate buffer. In a few lines:
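CAMDIS high-throughput shake-flask method. PVDF membranes impregnated with 1-octanol are dipped in 25 mM phosphate buffer, pH 7.4, containing the compound, then shaken 24 h at 23 °C. Remaining aqueous concentration measured by LC/MS. logD calculated from the aqueous concentration with and without octanol impregnation, and the phase ratio.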

A short description of series [2]: Solubility of compound in PBS buffer at pH 6.5 incubated for over night by HPLC-UV based LYSA assay. Format: physicochemical. In a few lines: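 Duplicate samples from 10 mM DMSO stocks. DMSO evaporated, residue dissolved in 0.05 M phosphate buffer, pH 6.5, stirred 1 h, shaken 2 h, left overnight, then filtered. Filtrate and its 1/10 dilution measured by direct UV or HPLC-UV against a four-point calibration curve.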

The structures appear in SMILES notation. Values after ≈ are worked out from the molar mass of the structure shown.

One may read the IC50 as the concentration that gives 50% inhibition. By logD is commonly meant lipophilicity at a set pH, counting ionised and neutral species. Lower therefore signals lower lipophilicity. The term solubility denotes how much of the substance goes into solution per volume. Low readings indicate a poorly soluble substance, high ones a readily soluble substance. With `Cc1nnc(C23CCC(Nc4nc5n(n4)CCCN5c4ccc(OC(F)(F)F)cc4)(CC2)CC3)o1`, the IC50 at Gamma-secretase turned out to be 21 nM. Also, the logD at 24 h in series [1] worked out at 3.7. This compound also gave a solubility at 12 h in series [2] of 0.4 µg/mL (≈ 0.817 µM).
Consider `Cc1cc(C23CC(Nc4nc5n(n4)CCCC[C@H]5c4ccc(F)c(F)c4F)(C2)C3)ncn1`, for which the IC50 on Gamma-secretase amounted to 11 nM. The logD at 24 h in series [1] amounted to 3.8. Moreover, the solubility at 12 h in series [2] was 1 µg/mL (≈ 2.27 µM).
With `Cc1nnc(-c2ccc(Nc3nc4n(n3)CCCN4c3cccc(Cl)c3)cc2)o1`, the IC50 on Gamma-secretase came to 95 nM. The logD at 24 h in series [1] was found to be 3.2. Further, the solubility at 12 h in series [2] was less than 0.1 µg/mL.
The like results for `Cc1nnc(C23CCC(Nc4nc5n(n4)CCCN5c4cccc(Cl)c4)(CC2)CC3)o1` were, in that order, 114 nM, 3.1 and 132 µg/mL (≈ 300 µM).
Take `Cc1nnc(-c2ccc(Nc3nc4n(n3)CCCN4c3ccc(OC(F)(F)F)cc3)cc2)o1`: at Gamma-secretase, the IC50 is 227 nM. In series [1], this compound had a logD at 24 h of more than 4. The same compound displayed a solubility at 12 h in series [2] of less than 0.1 µg/mL.
On to `Cc1nnc(C23CC(Nc4nc5n(n4)CCCN5c4cccc(Cl)c4)(C2)C3)o1`, for which, at Gamma-secretase, the IC50 came out at 777 nM. In addition, the logD at 24 h in series [1] came out at 2.4. The solubility at 12 h in series [2] was determined as 167 µg/mL (≈ 420 µM).
`Cc1nnc(C23CC(Nc4nc5n(n4)CCCN5c4ccc(OC(F)(F)F)cc4)(C2)C3)o1`: the IC50 on Gamma-secretase was 587 nM. The same compound had a logD at 24 h in series [1] of 2.8. For the same compound, the concentration in solution in series [2] (solubility at 12 h) was 3.2 µg/mL (≈ 7.15 µM).
With `Cc1nnc(-c2ccc(Nc3nc(Cc4ccc(Cl)cc4)cc(C(C)(C)O)n3)cc2)o1`, the IC50 on Gamma-secretase worked out at 478 nM. The same compound returned a logD at 24 h in series [1] of more than 4. This compound also showed a solubility at 12 h in series [2] of less than 0.1 µg/mL.
On to `Cc1nnc(C23CC(Nc4nc(Cc5ccc(Cl)cc5)cc(C(C)(C)O)n4)(C2)C3)o1`, for which the IC50 at Gamma-secretase is 520 nM. In series [1], this compound came in with a logD at 24 h of 4. The amount in solution in series [2] (solubility at 12 h) came to 11 µg/mL (≈ 25.8 µM).
As for `Cc1nnc(-c2ccc(Nc3nc(Oc4cccc(Cl)c4)n(C(C)C)n3)cc2)o1`, the IC50 on Gamma-secretase is 510 nM. The logD at 24 h in series [1] is more than 4. In addition, the solubility at 12 h in series [2] was less than 0.1 µg/mL.
For `Cc1nnc(C23CC(Nc4nc(Oc5cccc(Cl)c5)n(C(C)C)n4)(C2)C3)o1`, the IC50 on Gamma-secretase stood at 214 nM. Further, the logD at 24 h in series [1] worked out at 4.1. In series [2], this compound had a solubility at 12 h of 88 µg/mL (≈ 220 µM).
As for `Cc1nnc(N2CC3CCC(C2)C3Nc2nc3n(n2)CCCN3c2ccc(OC(F)(F)F)cc2)o1` (centres undefined), the IC50 on Gamma-secretase was 46 nM. The compound also registered a logD at 24 h in series [1] of 3.5. Also, the solubility at 12 h in series [2] stood at 106 µg/mL (≈ 216 µM).
As to `Cc1nnc(C23CCC(Nc4nc(Cc5ccc(Cl)cc5)cc(C(C)(C)O)n4)(CC2)CC3)o1`, the IC50 at Gamma-secretase was found to be 146 nM. Besides, the logD at 24 h in series [1] is more than 4. The solubility at 12 h in series [2] was less than 0.1 µg/mL.
With `Cc1nnc(N2CC3CCC(C2)C3Nc2nc(Cc3ccc(Cl)cc3)cc(C(C)(C)O)n2)o1` (centres undefined), on Gamma-secretase, the IC50 turned out to be 38 nM. The same compound had a logD at 24 h in series [1] of 4. In series [2], this compound registered a solubility at 12 h of 18 µg/mL (≈ 38.4 µM).
As to `Cc1nnc(C23CCC(Nc4nc(Oc5cccc(Cl)c5)n(C(C)C)n4)(CC2)CC3)o1`, at Gamma-secretase, the IC50 was found to be 118 nM. In series [1], the logD at 24 h was found to be 4.1. The same compound gave a solubility at 12 h in series [2] of 15 µg/mL (≈ 33.9 µM).
Regarding `Cc1cc(N2CC3CCC(C2)C3Nc2nc3n(n2)CCCC[C@H]3c2ccc(F)c(F)c2F)ncn1` (some centres undefined), the IC50 at Gamma-secretase worked out at 17 nM. The same compound registered a logD at 24 h in series [1] of 3.4. This compound yielded a solubility at 12 h in series [2] of 7 µg/mL (≈ 14.5 µM).
`Cc1nnc(N2CC3CCC(C2)C3Nc2nc(Oc3cccc(Cl)c3)n(C(C)C)n2)o1` (centres undefined): the IC50 at Gamma-secretase came to 42 nM. For the same compound, the logD at 24 h in series [1] is 3.6. Also, the solubility at 12 h in series [2] stood at 104 µg/mL (≈ 234 µM).
As to `Cc1nnc(N2CC3CCC(C2)C3Nc2nc3n(n2)CCCN3c2cccc(Cl)c2)o1` (centres undefined), at Gamma-secretase, the IC50 came out at 34 nM. In addition, the log distribution coefficient (logD) at 24 h in series [1] was 2.7. This compound yielded a solubility at 12 h in series [2] of 233 µg/mL (≈ 528 µM).
